Screens deposited in PubChem by The Scripps Research Institute Molecular Screening Center.
EBNA-1 inh – blocks EBNA-1 binding to DNA; EBNA-1 DNA binding, fluorescence polarization; inhibition, % at 14.8 µM; hit rate 0.34% among 300,000; AID 1950; in the data active means inhibition above about 28%
FID counter – fluorescent intercalator displacement, NS3 helicase counter-screen | hit rate 0.17% among 290,000 | inhibition, % at 7.9 µM | DNA fluorescent intercalator displacement, fluorescence; in the data active means inhibition above about 37%;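 further: 0% = vehicle and 100% = reference compound; higher means more ethidium bromide displaced from hairpin DNA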
HCV NS3 hel inh – inhibitors of Hepatitis C virus NS3 helicase; NS3 helicase DNA unwinding, Cy5 molecular beacon fluorescence; hit rate 0.56% among 290,000; inhibition, % at 10.9 µM;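 active means inhibition above the mean of all tested compounds plus 3 SD, set per campaign, cut at about 35% in these data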;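 further: 0% = DMSO wells and 100% = thioflavine S control wells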
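Control set: DMSO versus 110 µM thioflavine S; Material: NS3 helicase fragment of HCV; Measured by: Cy5 fluorescence at 0 and 60 min, beacon hairpin quenching; Read-out basis: percent inhibition from t60/t0 fluorescence ratio; Times: reaction time 60 min, 25 °C; Repeats: single replicate; Compound dosing: single dose, 10.9 µM nominal final, DMSO 0.8% final.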
GPR7 antagonist – blocks human GPR7 receptor signaling | GPR7-expressing cells, fluorescence antagonist assay | P48145 | hit rate 1.1% among 290,000 | AID 1861 | inhibition, % at 4.4 µM; in the data active means inhibition above about 16%, passing the limit was not always enough;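 further: cells stimulated with the agonist NPW; 0% = agonist with vehicle and 100% = vehicle without agonist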
Target sequence (P48145 whole entry, looked up): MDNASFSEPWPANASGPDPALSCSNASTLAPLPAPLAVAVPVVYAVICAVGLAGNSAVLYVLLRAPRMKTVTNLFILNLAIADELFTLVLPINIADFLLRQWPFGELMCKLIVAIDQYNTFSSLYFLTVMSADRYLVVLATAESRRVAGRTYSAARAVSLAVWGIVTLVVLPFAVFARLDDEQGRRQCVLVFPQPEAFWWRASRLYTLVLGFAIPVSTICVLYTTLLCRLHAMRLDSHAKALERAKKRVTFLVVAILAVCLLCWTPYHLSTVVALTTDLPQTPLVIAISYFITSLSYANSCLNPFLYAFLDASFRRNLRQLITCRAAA
ZTA DNA inh – counter-screen for EBNA-1 inhibitors: inhibitors of Epstein-Barr virus ZTA. P03206. ZTA-DNA binding, fluorescence polarization. inhibition, % at 11 µM. hit rate 0.15% among 320,000. AID 2234; in the data active means inhibition above about 33%
Target sequence (P03206 whole entry, looked up): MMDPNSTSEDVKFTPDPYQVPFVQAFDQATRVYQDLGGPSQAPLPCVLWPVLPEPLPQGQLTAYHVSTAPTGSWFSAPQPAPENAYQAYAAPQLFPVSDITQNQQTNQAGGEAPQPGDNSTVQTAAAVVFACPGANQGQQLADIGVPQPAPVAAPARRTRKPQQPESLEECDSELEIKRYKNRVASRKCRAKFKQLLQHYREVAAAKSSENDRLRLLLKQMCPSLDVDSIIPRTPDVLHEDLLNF
EBNA-1 inh conf – EBNA-1 (EBV) inhibition, confirmation; shares compounds with EBNA-1 inh; hit rate 35% among 830; Recombinant EBNA-1 DBD, Cy5-DNA fluorescence polarization; inhibition, % at 14.8 µM; AID 2292;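 active means mean inhibition across replicates above a set limit taken from the earlier primary screen, cut at about 28% in these data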;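 further: plate controls were EBNA-1 protein with DMSO for no effect and wells lacking EBNA-1 for full effect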
ZTA counter trip – ZTA (EBV) inhibition, triplicate counter-screen | shares compounds with EBNA-1 inh | Zta-ZRE DNA binding, Cy5 fluorescence polarization | inhibition, % at 11.1 µM | 830 tested, under 10 active;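 active means mean inhibition over triplicates above a set limit taken from the primary EBNA-1 screen, cut at about 37% in these data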;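 further: purified full length Zta protein with Cy5 labeled ZRE DNA probe; 0% = Zta with DMSO and 100% = wells lacking Zta protein; inhibitors lower polarization by freeing the labeled DNA probe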
The depositor's hits bear a star; / = no result given; + = active, no number. An excerpt weighted towards active compounds, which were near 2% of everything screened.

SMILES | EBNA-1 inh | FID counter | HCV NS3 hel inh | GPR7 antagonist | ZTA DNA inh | EBNA-1 inh conf | ZTA counter trip
COc1ccc(Cl)cc1NC(=O)CN1CCN(S(=O)(=O)c2ccc(F)cc2)CC1 | 44.4* | -34.2 | -1.1 | 13.4 | -21.5 | 91.2* | 10.7
COc1cccc(N2CCN(C(=O)CN3C(=O)NC(C)(c4ccc5ccccc5c4)C3=O)CC2)c1 (stereo unspecified) | -7.7 | / | / | / | 5.8 | / | /
CCOC(=O)c1c(C)[nH]c(C(=O)COC(=O)CCS(=O)(=O)c2ccc(C)cc2)c1C | 39.4* | -24.6 | -20.3 | -12.1 | 1.0 | 28.8* | 6.5
Cc1ccc2c(c1)N(C(=O)CCC(=O)NC1CCN(Cc3ccccc3)CC1)CC(C)O2 (stereo unspecified) | 4.8 | 11.0 | -10.4 | 8.2 | 18.9 | / | /
O=C(CCC(=O)N(CC(=O)NC1CCCC1)c1ccc(F)cc1)Nc1nccs1 | 2.3 | -32.4 | 0.2 | -9.2 | -0.1 | / | /
C#CCOCCOCCOCCNc1nc(N2CCN(C(=O)C(Cc3ccc(O)cc3)n3cc(C(N)CC(C)C)nn3)CC2)nc(N2CCN(C(=O)C(Cc3cc4ccccc4[nH]3)n3cc(C(N)C(C)CC)nn3)CC2)n1 (stereo unspecified) | 13.7 | 33.2 | -62.6 | -16.5 | -2.1 | / | /
O=C(NCCc1ccc(C(F)(F)F)cc1)C1CCC(=O)N(CCCN2CCCC2=O)C1 (stereo unspecified) | -0.5 | -12.2 | -5.9 | -10.2 | -7.5 | / | /
CCC(C)(C(=O)NC1CCCC1)N(CC1CCCO1)C(=O)c1ccc2c(c1)OCO2 (stereo unspecified) | 5.2 | -30.1 | 19.6 | 0.2 | -17.2 | / | /
CCC(=O)Nc1nnc(SCC(=O)N2c3ccccc3CC2C)s1 (stereo unspecified) | -4.3 | -13.8 | -4.9 | -11.9 | 2.1 | / | /
Cc1[nH]c(=O)[nH]c(=S)c1C(=O)Nc1ccc(Cl)c(Cl)c1 | 14.1 | / | / | / | -0.2 | / | /
COCCOC(=O)c1c(NC(=O)CNc2ccc(C)c(F)c2)sc(C(N)=O)c1C | 42.0* | -0.3 | 5.1 | -5.3 | -3.2 | 13.6 | 13.8
CSc1cccc(NC(=O)NCc2cccc(CNC(=O)Nc3cccc(SC)c3)c2)c1 | 34.2* | -1.7 | -1.0 | -11.5 | 7.2 | 40.5* | 3.0
COc1ccc2nc(NC(=O)CC3Oc4ccccc4NC3=O)sc2c1 (stereo unspecified) | 55.7* | -7.0 | 4.0 | -5.0 | 8.8 | 19.9 | 10.7
O=C(CSCc1ccc(Cl)cc1)N/N=C/c1ccc(OCC(=O)Nc2ccccc2)cc1 | 51.6* | -5.8 | -1.0 | 1.5 | 7.9 | 29.3* | 1.1
O=C(NN1C(=O)NC2(CCCCC2)C1=O)c1ccc(Cl)s1 | / | / | / | / | 3.0 | / | /
Cc1cc(C)cc(NC(=O)C2CCCN(S(=O)(=O)c3c(C)noc3C)C2)c1 (stereo unspecified) | 43.9* | -29.7 | 0.8 | -8.5 | -4.6 | 3.1 | 1.9
CCc1cccc(C)c1Nc1nc2ccccc2n2cnnc12 | 7.5 | -13.7 | 4.5 | -20.3 | 4.8 | / | /
COc1ccc(C)cc1N/C(N)=N/c1nc(C)cc(C)n1 | -2.5 | -6.0 | 3.2 | -7.7 | -2.4 | / | /
CCOC(=O)N1CCN(S(=O)(=O)c2ccc(F)c(C(=O)Nc3cccc(Cl)c3C)c2)CC1 | 81.4* | -10.3 | -11.9 | -8.0 | -7.6 | 12.4 | -1.8
CN(C)CCCN(C(=O)c1ccc(S(=O)(=O)N2CCc3ccccc32)cc1)c1nc2c(Cl)cccc2s1 | -5.4 | 16.4 | -78.3 | 4.5 | 1.8 | / | /
Cc1ccc(C(=O)Nc2nc3ccc(S(C)(=O)=O)cc3s2)cc1C | 143.9* | -5.3 | -2.7 | -9.4 | -3.8 | 96.8* | 16.1
CCOC(=O)Nc1ccc2c(c1)N(C(=O)CN1CCN(C)CC1)c1ccccc1CC2 | -12.3 | 17.2 | -1.7 | 1.6 | -8.6 | / | /
COc1ccccc1N1C(=O)c2cccc3cccc(c23)C1=O | 3.7 | -8.5 | 5.2 | 0.9 | -3.7 | / | /
NC(=S)N/N=C/c1ccc(/C=N/NC(N)=S)cc1 | 67.9* | -1.8 | -4.1 | -12.0 | 5.7 | 34.4* | 3.9
O=[N+]([O-])c1ccccc1NCCNc1ncc(C(F)(F)F)cc1Cl | 61.6* | 7.0 | 2.6 | -6.9 | 25.4 | 53.1* | 11.4
SMILES | EBNA-1 inh | FID counter | HCV NS3 hel inh | GPR7 antagonist | ZTA DNA inh | EBNA-1 inh conf | ZTA counter trip
Nc1c(C(=O)Nc2ccccc2Cl)nnn1-c1ccc2c(c1)OCCO2 | -14.6 | -4.8 | -8.1 | 0.0 | 10.3 | / | /
Cc1c(NS(=O)(=O)c2ccc3c(c2)CCN3C(=O)C2CC2)c(=O)n(-c2ccccc2)n1C | 42.8* | -12.0 | -2.8 | -4.3 | 4.2 | -3.6 | 0.3
COc1cccc(NC(=O)C2CCCN(S(=O)(=O)c3ccc(-n4cnnn4)cc3)C2)c1 (stereo unspecified) | 55.3* | 2.1 | -13.8 | -12.9 | -13.7 | 24.0 | 2.7
COc1ccc(N=Cc2c(O)n(-c3ccc(OC)cc3)c(=O)c3ccccc23)cc1 | 65.2* | -2.4 | -18.1 | -8.8 | 9.0 | 55.7* | 8.5
O=S(=O)(c1ccccc1)N1CCN(C/C=C/c2ccccc2)CC1 | -9.3 | -16.9 | -5.1 | 2.6 | -8.4 | / | /
C#CCOCCOCCOCCNc1nc(N2CCN(C(=O)CCCCCCCCCCNC(=O)[C@@H](CCSC)n3cc(CCO)nn3)CC2)nc(N2CCN(C(=O)CCCCCCCCCCNC(=O)[C@@H]([C@H](C)O)n3cc(C)nn3)CC2)n1 | 4.4 | / | / | / | 6.1 | / | /
O=C(COc1ccc2c(c1)oc(=O)c1ccccc12)NCCN1CCOCC1 | -2.7 | 19.8 | 23.0 | 0.4 | 15.7 | / | /
CCc1ccc(/C=C2/C(=O)N(c3ccccc3)C(=S)N2CC(=O)OC)s1 | 41.0* | -2.3 | 8.0 | 2.6 | 7.6 | 20.8 | 0.7
COc1ccc(C(=O)N(C)Cc2cnn(Cc3ccccc3)c2)cc1S(=O)(=O)N1CCOCC1 | / | / | / | / | 7.6 | / | /
N#C/C(=C\c1cn(CCOc2ccccc2F)c2ccccc12)C(=O)NCc1cccs1 | 124.1* | 0.8 | -7.9 | -2.4 | 20.4 | 25.6 | -5.2
Cc1ccn(CCSCC(=O)O)n1 | -4.2 | 3.5 | -3.2 | -3.5 | -13.3 | / | /
COc1ccc(N(CC(=O)NCc2cccnc2)S(=O)(=O)c2ccccc2[N+](=O)[O-])c(OC)c1 | 2.4 | 2.4 | 0.9 | 1.4 | 11.2 | / | /
CCC(C)(O)c1[nH]c2ccc(C(F)(F)F)cc2c1C (stereo unspecified) | -0.9 | 2.8 | -16.2 | -13.7 | -2.3 | / | /
Cc1ccccc1OCCn1cc(/C=C(\C#N)C(=O)NCc2ccco2)c2ccccc21 | 33.7* | -1.4 | 4.8 | -2.7 | -3.6 | 51.4* | 4.4
CCC(=O)Nc1nnc(SCC(=O)c2ccc3c(c2)Cc2ccccc2-3)s1 | 31.1* | -0.4 | -9.4 | 3.8 | 5.9 | 21.1 | 0.8
COc1ccc(S(=O)(=O)Nc2ccccc2C(=O)Nc2nc(-c3ccc(F)cc3)cs2)cc1OC | 9.5 | -28.7 | -16.2 | 16.5 | 19.3 | / | /
Cc1ccc(OCc2nnc(NC(=O)c3ccco3)s2)c(C)c1 | 45.6* | 0.4 | -3.7 | -5.8 | 3.5 | -2.3 | -1.5
O=C(NNC(=S)NC(=O)c1ccco1)c1ccc(F)cc1 | -4.3 | -5.4 | -1.2 | -9.5 | -8.3 | / | /
COc1ccc(CNC(=O)CCCCCn2c(SCC#N)nc3cc4c(cc3c2=O)OCO4)cc1 | 38.3* | -9.8 | 10.8 | 2.2 | 8.0 | 5.8 | 12.4
NS(=O)(=O)c1ccc(NC(=O)c2ccc(COc3ccccc3)o2)cc1 | 38.7* | -1.6 | -0.5 | 1.5 | 2.7 | 20.4 | -2.5
